From ChEMBL document CHEMBL1629417, “Benzophenones and biflavonoids from Rheedia edulis” (J Nat Prod, 2010) come the findings set out here.

Experiment [1] deals with Radical scavenging activity. Kind of experiment: Antioxidant activity assessed as DPPH radical scavenging activity. Type of experiment: functional. The method, boiled down: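 Follows a previously described method. Trolox and gallic acid serve as reference antioxidants. Scavenging is expressed as percent inhibition of DPPH relative to DMSO-treated controls, and IC50 values are derived from it.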
In general terms: DPPH is a stable violet radical that fades when it is reduced.

A short description of experiment [2]: Antioxidant activity assessed as ABTS radical scavenging activity. It is filed as functional. The essentials:
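Based on the Re et al. ABTS radical cation decolorization method, with modifications. Trolox and gallic acid serve as reference antioxidants. Percent inhibition of ABTS is calculated as in the DPPH assay, relative to DMSO-treated controls, and IC50 values are derived from it.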

For the compound `CC(C)=CC[C@H]1C[C@]2(CC=C(C)C)C(=O)[C@@](CC=C(C)C)(C(=O)C(C(=O)c3ccccc3)=C2O)C1(C)C` [6-EPI-CLUSIANONE], the results for the IC50 in experiment [1] and in experiment [2] were 766 µM and 287 µM, respectively.

For `O=C(O)c1cc(O)c(O)c(O)c1` [GALLIC ACID], the IC50 in experiment [1] was determined as 33.9 µM; in experiment [2], 19.8 µM.

With `Cc1c(C)c2c(c(C)c1O)CCC(C)(C(=O)O)O2` (stereo unspecified) [TROLOX], the IC50 is 70.8 µM in experiment [1] and 48.4 µM in experiment [2].

The term IC50 denotes the concentration that inhibits the measured activity by half.
